This passage reports Ki, Ratio and ED50 results from ChEMBL document CHEMBL1127749 (J Med Chem, 1994).

The target in experiment [1] is T1, Muscarinic acetylcholine receptor M1 (Rattus norvegicus, UniProt P08482).
T1 sequence (P08482 whole entry): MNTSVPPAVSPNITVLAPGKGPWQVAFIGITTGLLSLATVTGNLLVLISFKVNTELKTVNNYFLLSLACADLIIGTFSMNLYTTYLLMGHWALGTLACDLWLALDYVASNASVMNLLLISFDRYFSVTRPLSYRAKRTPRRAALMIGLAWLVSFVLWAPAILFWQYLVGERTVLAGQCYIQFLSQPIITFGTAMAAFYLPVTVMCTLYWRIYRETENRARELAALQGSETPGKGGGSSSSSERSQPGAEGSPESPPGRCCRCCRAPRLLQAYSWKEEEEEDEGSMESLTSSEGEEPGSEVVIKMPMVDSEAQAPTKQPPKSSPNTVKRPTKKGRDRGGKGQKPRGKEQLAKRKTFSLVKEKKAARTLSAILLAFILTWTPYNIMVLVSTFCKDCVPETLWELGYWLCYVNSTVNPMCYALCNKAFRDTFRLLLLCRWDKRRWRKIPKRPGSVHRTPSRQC
The experiment can be described thus: In vitro binding affinity for muscarinic M1 receptor by displacing [3H]pirenzepine binding on rat brain homogenate. It counts as tissue-based. In short, it runs like this: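 Two complete curves, five test concentrations spanning 3 decades, each in triplicate. IC50 read from hand-drawn log concentration–response curves, converted to Ki by Cheng–Prusoff.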

The species named for experiment [2] is Rattus norvegicus. Kind of experiment: Ratio of binding affinity at [3H]quinuclidinyl benzilate binding on rat brain homogenate to [3H]- Oxotremorine-M binding on rat brain homogenate. The class given is functional. In short, it runs like this: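 Ago ratio computed as Ki from [³H]QNB binding to whole rat brain homogenate divided by Ki from [³H]oxotremorine-M binding to whole rat brain homogenate.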

Experiment [3] addresses Muscarinic acetylcholine receptor. Kind of experiment: In vitro binding affinity for muscarinic receptor by displacing [3H]quinuclidinyl benzilate binding on rat brain homogenate. The class given is tissue-based. In short, it runs like this:
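Two concentration–response curves, five concentrations covering 3 decades, triplicates. IC50 estimated from hand-drawn log concentration–response curves and converted to Ki with Cheng–Prusoff equation.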

Experiment [4] shares this target. Kind of experiment: In vitro binding affinity for muscarinic receptor by displacing [3H]oxotremorine-M binding on rat brain homogenate. The class given is tissue-based. In short, it runs like this: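 Duplicate full curves of five drug concentrations over 3 decades, triplicate points. IC50 taken from hand-drawn log curves; Ki via Cheng–Prusoff.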
The target is the same in experiment [5]. Kind of experiment: In vitro binding affinity for muscarinic receptor by displacing [3H]quinuclidinyl benzilate binding on rat brain stem homogenate. It counts as tissue-based. In short, it runs like this:
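Two full curves, five test concentrations over 3 decades in triplicate. Hand-drawn log curves gave IC50; Ki by Cheng–Prusoff.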

For experiment [6], the species on record is Rattus norvegicus. The experiment can be described thus: Ratio of binding affinity at [3H]quinuclidinyl benzilate binding on rat brain stem homogenate to [3H]pirenzepine binding on rat brain homogenate.
Experiment [7] concerns the target Muscarinic acetylcholine receptor M2 (Mus musculus) (UniProt Q9ERZ4). The experiment can be described thus: In vivo determination of peripheral M2 receptor mediated salivation, cholinergic side effect.
Experiment [8] shares this target. Kind of experiment: In vivo determination of peripheral M2 receptor mediated hypothermia, cholinergic side effect.
For experiment [9] the target is unchanged. Kind of experiment: In vivo determination of peripheral M2 receptor mediated tremor, cholinergic side effect.

One may read the Ki as the dissociation constant of the complex between target and ligand, obtained from inhibition or displacement. On to `CCCn1nnc(C2=CCCN(C)C2)n1`, for which the Ki in experiment [1] was found to be 57 nM; in [3], 100 nM; in [4] it was 2.8 nM; in [5], 180 nM. Moreover, the Ratio is 36 in the experiment listed under Rattus norvegicus [2] and 3.2 in the experiment filed under Rattus norvegicus [6].
For `CCCn1ncc(C2=CCCNC2)n1`, the Ki worked out at 77 nM in experiment [1], 270 nM in [3], 6.1 nM in experiment [4] and 210 nM in experiment [5]. Moreover, the Ratio in the experiment listed under Rattus norvegicus [2] turned out to be 44; in the experiment listed under Rattus norvegicus [6], 2.7.
As for `C#CCn1ncc(C2CCCNC2)n1` (single isomer, unassigned; (+)), the inhibition constant (Ki) in [1] turned out to be 170 nM; in experiment [3], 230 nM; in [4], 5.2 nM; in experiment [5], 30 nM.
Usually ED50 stands for the dose at which the effect has come halfway, by size or by number of responders. Read a low ED50 as greater potency. As for `C=CCn1ncc(C2CCCNC2)n1` (stereo in doubt; (-)-15b), the ED50 in experiment [7], in experiment [8] and in experiment [9] was over 130 µmol/kg each time. In addition, the Ratio in the experiment filed under Rattus norvegicus [2] was found to be 14; in the experiment filed under Rattus norvegicus [6], 1.8.
As for `C#CCn1ncc(C2CCCNC2)n1` (racemic) [listing 1 of 2 here], the ED50 in experiment [7] amounted to 8.1 µmol/kg; in experiment [8], 10 µmol/kg; in experiment [9] it was 54 µmol/kg. For the same molecule, the Ratio in the experiment filed under Rattus norvegicus [2] worked out at 130; in the experiment filed under Rattus norvegicus [6] it was 1.5.
Turning to `C=CCn1ncc(C2=CCCN(C)C2)n1`, the inhibition constant (Ki) was determined as 6.3 nM in experiment [1], 43 nM in experiment [3], 4.7 nM in [4] and 32 nM in [5]. The Ratio came to 9.1 in the experiment listed under Rattus norvegicus [2] and 5.1 in the experiment filed under Rattus norvegicus [6].
As to `C=CCn1nnc(C2=CCCN(C)C2)n1`, the Ki in experiment [1] is 21 nM; in experiment [3], 140 nM; in experiment [4] it was 13 nM; in experiment [5] it was 46 nM. Further, the Ratio in the experiment listed under Rattus norvegicus [2] came out at 11; in the experiment filed under Rattus norvegicus [6], 2.2.
On to `CCn1ncc(C2CCCNC2)n1` (racemic), for which the inhibition constant Ki in experiment [1] came to 260 nM; in experiment [3] it was 530 nM; in [4], 11 nM; in experiment [5] it was 280 nM. For the same molecule, the Ratio came to 48 in the experiment listed under Rattus norvegicus [2] and 1.1 in the experiment filed under Rattus norvegicus [6].
As for `C#CCn1ncc(C2=CC(C)CNC2)n1` (stereo not drawn), the inhibition constant (Ki) in [1] came out at 30 nM; in experiment [4] it was 31 nM.
As for `CCCCn1nnc(C2=CCCN(C)C2)n1`, the Ki in experiment [1] came to 37 nM; in experiment [3], 81 nM; in experiment [4] it was 5 nM; in experiment [5], 220 nM. Moreover, the Ratio in the experiment filed under Rattus norvegicus [2] was determined as 16; in the experiment listed under Rattus norvegicus [6], 5.9.
Regarding `CCCCN1CCC=C(c2nnn(CC)n2)C1`, the values for the inhibition constant (Ki) in experiment [1] and in experiment [4] were 1400 nM and 340 nM, respectively.
With `CCN1CCC=C(c2nnn(CC)n2)C1`, the results for the Ki in [1] and in [4] were 140 nM and 78 nM, respectively.
`C=Cn1ncc(C2=CCCN(C)C2)n1`: the inhibition constant (Ki) in experiment [1] came out at 40 nM; in experiment [4], 33 nM.
In the case of `CC1C=C(c2nnn(C)n2)CNC1` (stereo not drawn), the inhibitory constant (Ki) in experiment [1] stood at 180 nM; in experiment [4], 69 nM.
With `CCCCn1ncc(C2=CCCN(C)C2)n1`, the inhibition constant (Ki) in experiment [1] is 13 nM; in [3] it was 48 nM; in experiment [4], 2.5 nM; in experiment [5], 37 nM. The figures for the Ratio in the experiment listed under Rattus norvegicus [2] and in the experiment filed under Rattus norvegicus [6] were 19 and 2.8, respectively.
In the case of `C#CCn1ncc(C2=CCCN(C)C2)n1`, the inhibitory constant (Ki) in [1] worked out at 7.7 nM; in experiment [3], 41 nM; in [4], 1.6 nM; in [5] it was 22 nM. Moreover, the results for the Ratio in the experiment filed under Rattus norvegicus [2] and in the experiment filed under Rattus norvegicus [6] were 26 and 2.9, respectively.
On to `CC1=C(c2nnn(C)n2)CNCC1`, for which the figures for the Ki in experiment [1] and in experiment [4] were 960 nM and 570 nM, respectively.
Turning to `CCn1nnc(C2=CCCN(C(C)C)C2)n1`, the Ki in experiment [1] came out at 270 nM; in experiment [4], 300 nM.
In the same order, the values of `CCn1nnc(C2CCCNC2)n1` (racemic) are 1100 nM and 230 nM.
For the molecule `CN1CCCC(c2nnn(C)n2)C1` (racemic), the inhibitory constant (Ki) came to 4800 nM in experiment [1] and 1200 nM in experiment [4].
Turning to `C#CCn1ncc(C2CCCNC2)n1` (racemic) [listing 2 of 2 here], the Ki in experiment [1] came out at 84 nM; in [3], 320 nM; in [4], 2.5 nM; in experiment [5] it was 130 nM.
Turning to `CCn1cc(C2=CCCN(C)C2)nn1`, the Ki stood at 770 nM in experiment [1] and 990 nM in experiment [4].
In the case of `C#CCn1nnc(C2=CCCN(C)C2)n1`, the Ki in [1] came to 44 nM; in [3], 230 nM; in [4], 4.5 nM; in experiment [5] it was 100 nM. Moreover, the results for the Ratio in the experiment filed under Rattus norvegicus [2] and in the experiment filed under Rattus norvegicus [6] were 51 and 2.3, respectively.
In the case of `CC1CC=C(c2nnn(C)n2)CN1` (stereo not drawn), the figures for the inhibition constant (Ki) in experiment [1] and in [4] were 900 nM and 180 nM, respectively.
With `CCCCn1ncc(C2=CCCNC2)n1`, the Ki in experiment [1] was 100 nM; in experiment [3] it was 250 nM; in [4], 4.9 nM; in [5] it was 130 nM. Besides, the Ratio in the experiment listed under Rattus norvegicus [2] was determined as 51; in the experiment filed under Rattus norvegicus [6], 1.3.
As to `Cn1ncc(C2=CCCNC2)n1`, the Ki in [1] was found to be 500 nM; in experiment [3], 570 nM; in experiment [4] it was 0.34 nM; in experiment [5], 90 nM. For the same molecule, the Ratio was 1700 in the experiment filed under Rattus norvegicus [2] and 0.2 in the experiment filed under Rattus norvegicus [6].
Regarding `Cn1nnc(C2=CCCNC2)n1`, the values for the Ki in [1] and in experiment [4] were 1350 nM and 4.5 nM, respectively.
`C=Cn1nnc(C2=CCCN(C)C2)n1`: the Ki in [1] was determined as 120 nM; in experiment [3], 230 nM; in [4], 92 nM; in experiment [5] it was 90 nM. The Ratio in the experiment listed under Rattus norvegicus [2] is 2.5; in the experiment listed under Rattus norvegicus [6], 0.8.
For the molecule `CCCCCCCCn1nnc(C2=CCCN(C)C2)n1`, the Ki in experiment [1] is 27 nM; in experiment [3], 38 nM; in experiment [4] it was 71 nM; in [5], 75 nM. Further, the Ratio in the experiment listed under Rattus norvegicus [2] was found to be 0.5; in the experiment listed under Rattus norvegicus [6] it was 2.8.
Take `CCCN1CCC=C(c2nnn(CC)n2)C1`: the Ki in [1] is 900 nM; in [4], 450 nM.
As to `C#CCn1nnc(C2CCCNC2)n1` (racemic), the inhibition constant Ki in experiment [1] was found to be 260 nM; in [4], 31 nM.
Turning to `CCCCCn1nnc(C2=CCCN(C)C2)n1`, the Ki in experiment [1] turned out to be 26 nM; in [3], 130 nM; in experiment [4], 16 nM; in experiment [5], 110 nM. Moreover, the values for the Ratio in the experiment listed under Rattus norvegicus [2] and in the experiment listed under Rattus norvegicus [6] were 8.1 and 4.2, respectively.
For `CC(C)n1nnc(C2=CCCN(C)C2)n1`, the Ki in experiment [1] worked out at 84 nM; in experiment [3], 530 nM; in experiment [4] it was 85 nM; in [5], 270 nM. The values for the Ratio in the experiment listed under Rattus norvegicus [2] and in the experiment listed under Rattus norvegicus [6] were 6.2 and 3.2, respectively.
For `Cn1nnc(C2CCCNC2)n1` (racemic), the inhibition constant (Ki) in experiment [1] came to 2300 nM; in [4], 33 nM.
On to `C#CCn1ncc(C2CCCNC2)n1` (stereo in doubt; (-)-15c), for which the values for the inhibition constant Ki in experiment [1], in experiment [3] and in [4] were 140 nM, 270 nM and 7.8 nM, respectively.
For `CCn1nncc1C1=CCCN(C)C1`, the inhibitory constant (Ki) in experiment [1] is 1700 nM; in experiment [4], 318 nM.
In the case of `CCCn1ncc(C2=CCCN(C)C2)n1`, the Ki amounted to 15 nM in [1], 47 nM in experiment [3], 2.6 nM in [4] and 38 nM in experiment [5]. Moreover, the Ratio came out at 18 in the experiment listed under Rattus norvegicus [2] and 2.5 in the experiment listed under Rattus norvegicus [6].
For the molecule `CN1CCC=C(c2nnnn2C)C1`, the Ki in experiment [1] turned out to be 24000 nM; in experiment [4], 5400 nM.
With `CN1CCC=C(c2nnn(C)n2)C1`, the inhibitory constant (Ki) turned out to be 250 nM in [1], 790 nM in experiment [3], 6.1 nM in [4] and 230 nM in experiment [5]. For the same molecule, the figures for the Ratio in the experiment listed under Rattus norvegicus [2] and in the experiment listed under Rattus norvegicus [6] were 130 and 0.9, respectively.
Regarding `CCCCCCn1nnc(C2=CCCN(C)C2)n1`, the Ki in [1] came to 32 nM; in experiment [3], 100 nM; in experiment [4], 52 nM; in experiment [5], 220 nM. Besides, the results for the Ratio in the experiment listed under Rattus norvegicus [2] and in the experiment filed under Rattus norvegicus [6] were 1.9 and 6.9, respectively.
